Source: ChEMBL document CHEMBL1134319, “Synthesis and antitumor activity of novel C-7 paclitaxel ethers: discovery of BMS-184476” (J Med Chem, 2001)
pIC50: −log10 of the molar value.

Assays:
HCT-116 = test: Inhibitory activity against human colon tumor cell sensitive to paclitaxel.; assay type: functional, cell-based
M109 [1] = test: In vivo efficacy against Madison Murine lung carcinoma M109 tumors implanted ip and the drug given ip on days 5 and 8 post implantation.; assay type: functional, Mus musculus
Outline: (§1)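 M109 tumor was implanted ip and drug given ip on days 5 and 8 after implantation. Read-out was %T/C of the analogue at its maximum tolerated dose, reported against %T/C for paclitaxel at a historically determined efficacious dose, which is not its MTD. %T/C above 125% is counted as active.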

[2] = Ratio of IC50 values of HCT116 MDR resistant cell line to HCT-116 sensitive cell line.; assay type: functional
Outline: (§2)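 IC50 was measured in the HCT-116/MDR paclitaxel-resistant human colon tumor line and in parental paclitaxel-sensitive HCT-116 cells. The ratio is resistant IC50 divided by sensitive IC50.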

[3] = Inhibition of tubulin polymerization compared paclitaxel.; assay type: functional
Outline: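 Tubulin polymerization was followed by optical density. The value is the compound concentration giving a change of 0.01 OD/h, expressed as a ratio to the paclitaxel concentration giving the same change.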

M109 [4] = test: In vivo efficacy against Madison Murine lung carcinoma M109 tumors implanted sc and the drug given iv every day x 5 beginning 4 days post implantation.; assay type: functional, Mus musculus
Outline: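 Murine M109 tumor was implanted subcutaneously, a site distal to drug administration. Dosing was iv daily ×5 starting 4 days after implant. Activity was expressed as gross log cell kill (LCK) of the analogue at its maximum tolerated dose, alongside LCK for paclitaxel at a historically determined efficacious dose. An LCK of 1 is counted as active.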

M109 [5] = test: In vivo efficacy against Madison Murine lung carcinoma M109 tumors implanted ip and the drug given ip on days 5 and 8 post implantation; assay type: functional, Mus musculus; outline: as §1
[6] = Ratio of IC50 values of HCT116 MDR resistant cell line to HCT-116 sensitive cell line; assay type: functional; outline: as §2
Mus musculus [7] = species: Mus musculus; test: Number of cures/total at optimal dose of 2 units for q2dx5;8 schedule in mice infected with A2780 (ovarian carcinoma) cells; 0/8; assay type: functional
Mus musculus [8] = species: Mus musculus; test: Number of cures/total at optimal dose of 30 units for q2dx5;12 schedule in mice infected with HOC79 (ovarian ca.) cells; 0/8; assay type: functional
Mus musculus [9] = species: Mus musculus; test: Number of cures/total at optimal dose of 30 units for q2dx5;26 schedule in mice infected with L2987 (Lung carcinoma) cells; 0/8; assay type: functional
Mus musculus [10] = species: Mus musculus; test: Number of cures/total at optimal dose of 40 units for q2dx5;10 schedule in mice infected with HCT/pk (Colon ca.) cells; 1/8; assay type: functional
Mus musculus [11] = species: Mus musculus; test: Gross log cell kill activity at optimal dose of 40 units for q2dx5;10 schedule in mice infected with HCT/pk (Colon ca.) cells.; assay type: functional
Mus musculus [12] = species: Mus musculus; test: Gross log cell kill activity at optimal dose of 2 units for q2dx5;8 schedule in mice infected with A2780 (ovarian carcinoma) cells.; assay type: functional
Outline: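 Staged A2780 tumours in mice. Dosing was intravenous, every other day for 5 doses, starting 8 days after implantation. Optimal dose is the one below the excessively toxic dose. Activity is reported as gross log cell kill.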

Mus musculus [13] = species: Mus musculus; test: Gross log cell kill activity at optimal dose of 30 units for q2dx5;26 schedule in mice infected with L2987 (Lung carcinoma) cells; assay type: functional
Mus musculus [14] = species: Mus musculus; test: %T/C at optimal dose of 30 units for q2dx5;12 schedule in mice infected with HOC79 (ovarian ca.) cells.

SMILES | pIC50 (HCT-116) | Efficacy (M109 [1]) | Ratio [2] | Ratio [3] | other results
COCO[C@H]1C[C@H]2OC[C@@]2(OC(C)=O)C2[C@H](OC(=O)c3ccccc3)[C@]3(O)CC(OC(=O)[C@H](O)[C@@H](NC(=O)OC(C)(C)C)c4ccco4)C(C)=C([C@@H](OC(C)=O)C(=O)[C@@]21C)C3(C)C (some centres not stated) | 8.89 | 118 | 5.6 | 0.4 | –
COCO[C@H]1C[C@H]2OC[C@@]2(OC(C)=O)C2[C@H](OC(=O)c3ccccc3)[C@]3(O)CC(OC(=O)[C@H](O)[C@@H](NC(=O)c4ccccc4)c4ccccc4)C(C)=C([C@@H](OC(C)=O)C(=O)[C@@]21C)C3(C)C (some centres not stated) | 8.85 | 192 | 10 | 0.5 | –
COCO[C@H]1C[C@H]2OC[C@@]2(OC(C)=O)C2[C@H](OC(=O)c3ccccc3)[C@]3(O)CC(OC(=O)[C@H](O)[C@@H](NC(=O)OC(C)(C)C)c4ccccc4)C(C)=C([C@@H](OC(C)=O)C(=O)[C@@]21C)C3(C)C (some centres not stated) | 8.96 | 118 | 2 | 0.2 | –
CSCO[C@H]1C[C@H]2OC[C@@]2(OC(C)=O)C2[C@H](OC(=O)c3ccccc3)[C@]3(O)CC(OC(=O)[C@H](O)[C@H](C=C(C)C)NC(=O)OC(C)(C)C)C(C)=C([C@@H](OC(C)=O)C(=O)[C@@]21C)C3(C)C (some centres not stated) | 9.15 | 109 | 3.3 | 1.1 | –
CC(=O)O[C@H]1C(=O)[C@@]2(C)C([C@H](OC(=O)c3ccccc3)[C@]3(O)CC(OC(=O)[C@H](O)[C@@H](NC(=O)OC(C)C)c4ccco4)C(C)=C1C3(C)C)[C@]1(OC(C)=O)CO[C@@H]1C[C@@H]2OCOCCO (some centres not stated) | 9.05 | 145 | – | 0.3 | –
COCCOCO[C@H]1C[C@H]2OC[C@@]2(OC(C)=O)C2[C@H](OC(=O)c3ccccc3)[C@]3(O)CC(OC(=O)[C@H](O)[C@@H](NC(=O)c4ccccc4)c4ccccc4)C(C)=C([C@@H](OC(C)=O)C(=O)[C@@]21C)C3(C)C (some centres not stated) | 9.05 | 132 | – | 1.1 | –
CSCO[C@H]1C[C@H]2OC[C@@]2(OC(C)=O)C2[C@H](OC(=O)c3ccccc3)[C@]3(O)CC(OC(=O)[C@H](O)[C@@H](NC(=O)c4ccccc4)c4ccco4)C(C)=C([C@@H](OC(C)=O)C(=O)[C@@]21C)C3(C)C (some centres not stated) | 9.22 | 191 | – | 1 | Efficacy (M109 [4]): 1.1
CC(=O)O[C@H]1C(=O)[C@@]2(C)C([C@H](OC(=O)c3ccccc3)[C@]3(O)CC(OC(=O)[C@H](O)[C@@H](NC(=O)OC(C)(C)C)c4ccco4)C(C)=C1C3(C)C)[C@]1(OC(C)=O)CO[C@@H]1C[C@@H]2OCOCCO (some centres not stated) | 8.77 | – | 4.1 | 0.3 | –
COCO[C@H]1C[C@H]2OC[C@@]2(OC(C)=O)C2[C@H](OC(=O)c3ccccc3)[C@]3(O)CC(OC(=O)[C@H](O)[C@@H](NC(=O)OCc4ccccc4)c4ccccc4)C(C)=C([C@@H](OC(C)=O)C(=O)[C@@]21C)C3(C)C (some centres not stated) | 8.85 | 139 | – | 0.6 | –
CCOCO[C@H]1C[C@H]2OC[C@@]2(OC(C)=O)C2[C@H](OC(=O)c3ccccc3)[C@]3(O)CC(OC(=O)[C@H](O)[C@@H](NC(=O)c4ccccc4)c4ccccc4)C(C)=C([C@@H](OC(C)=O)C(=O)[C@@]21C)C3(C)C (some centres not stated) | 8.66 | 132 | – | 0.6 | –
CO[C@H]1C[C@H]2OC[C@@]2(OC(C)=O)C2[C@H](OC(=O)c3ccccc3)[C@]3(O)CC(OC(=O)[C@H](O)[C@@H](NC(=O)OC(C)(C)C)c4ccco4)C(C)=C([C@@H](OC(C)=O)C(=O)[C@@]21C)C3(C)C (some centres not stated) | 8.89 | – | – | 0.4 | Efficacy (M109 [5]): 121; Ratio [6]: 1.7
CC(=O)O[C@H]1C(=O)[C@@]2(C)C([C@H](OC(=O)c3ccccc3)[C@]3(O)CC(OC(=O)[C@H](O)[C@@H](NC(=O)c4ccccc4)c4ccccc4)C(C)=C1C3(C)C)[C@]1(OC(C)=O)CO[C@@H]1C[C@@H]2OCOCCO (some centres not stated) | 8.96 | 238 | – | 1 | Efficacy (M109 [4]): 0.9
CSCO[C@H]1C[C@H]2OC[C@@]2(OC(C)=O)C2[C@H](OC(=O)c3ccccc3)[C@]3(O)CC(OC(=O)[C@H](O)[C@@H](NC(=O)OC(C)(C)C)c4ccco4)C(C)=C([C@@H](OC(C)=O)C(=O)[C@@]21C)C3(C)C (some centres not stated) | 8.77 | 104 | 1 | 1.6 | –
COCO[C@H]1C[C@H]2OC[C@@]2(OC(C)=O)C2[C@H](OC(=O)c3ccccc3)[C@]3(O)CC(OC(=O)[C@H](O)[C@@H](NC(=O)c4ccccc4)c4ccco4)C(C)=C([C@@H](OC(C)=O)C(=O)[C@@]21C)C3(C)C (some centres not stated) | 8.68 | – | – | 2.3 | Efficacy (M109 [5]): 115
CC(=O)O[C@H]1C(=O)[C@@]2(C)C([C@H](OC(=O)c3ccccc3)[C@]3(O)CC(OC(=O)[C@H](O)[C@@H](NC(=O)OC(C)(C)C)c4ccccc4)C(C)=C1C3(C)C)[C@]1(OC(C)=O)CO[C@@H]1C[C@@H]2OCOCCO (some centres not stated) | 8.96 | 136 | 0.7 | 1.6 | –
CCCCOC(=O)N[C@@H](c1ccccc1)[C@@H](O)C(=O)OC1C[C@@]2(O)[C@@H](OC(=O)c3ccccc3)C3[C@](C)(C(=O)[C@H](OC(C)=O)C(=C1C)C2(C)C)[C@@H](OCSC)C[C@H]1OC[C@@]31OC(C)=O (some centres not stated) | 8.92 | 177 | – | 0.6 | Efficacy (M109 [4]): 0.2
CC(=O)O[C@H]1C(=O)[C@@]2(C)[C@H]([C@H](OC(=O)c3ccccc3)[C@]3(O)C[C@H](OC(=O)[C@H](O)[C@@H](NC(=O)c4ccccc4)c4ccccc4)C(C)=C1C3(C)C)[C@]1(OC(C)=O)CO[C@@H]1C[C@@H]2O [PACLITAXEL] | – | – | 200 | 1 | C/T (Mus musculus [7]): 0; C/T (Mus musculus [8]): 0; C/T (Mus musculus [9]): 0; C/T (Mus musculus [10]): 1; LCK (Mus musculus [11]): 2.8; LCK (Mus musculus [12]): 6.1; LCK (Mus musculus [13]): 1.3; %T/C (Mus musculus [14]): 273%
CSCO[C@H]1C[C@H]2OC[C@@]2(OC(C)=O)C2[C@H](OC(=O)c3ccccc3)[C@]3(O)CC(OC(=O)[C@H](O)[C@@H](NC(=O)OC(C)C)c4ccccc4)C(C)=C([C@@H](OC(C)=O)C(=O)[C@@]21C)C3(C)C (some centres not stated) | 8.77 | 191 | – | 1.6 | Efficacy (M109 [4]): 0.5
